Measured values taken from ChEMBL document CHEMBL4689842, “EUbOPEN Chemogenomics Library wave 1” (2021).
“And” between values parts separate entries of the source, which are not always exact repeats. Identical values can stand only once.

System: U2OS
Assay: Multiplex assay against U2OS
Type: toxicity, cell-based
Conditions: human
Outline: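 Values for tubulin, mitochondrial-mass and membrane-permeability phenotypes are per cents of cells with healthy nuclei. These cells were identified by CellPathfinder machine-learning gating of live cells that had been stained at seeding with Hoechst33342, BioTracker Green Microtubule Cytoskeleton Dye, MitoTracker Red and Annexin V Alexa Fluor 680 and imaged on a CQ1 microscope at 37°C and 5% CO2 after compound addition. The gating first set Hoechst high-intensity objects apart from normal cells, then split normal cells into healthy, pyknosed or fragmented nuclei, and pyknosed cells into mitotic or apoptotic.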

[1] = 12 h, 1 µM, compound concentration 1 uM, replicate 1
[2] = 12 h, 1 µM, compound concentration 1 uM, replicate 2
[3] = 12 h, 10 µM, compound concentration 10 uM, replicate 1
[4] = 12 h, 10 µM, compound concentration 10 uM, replicate 2
[5] = 24 h, 1 µM, compound concentration 1 uM, replicate 1
[6] = 24 h, 1 µM, compound concentration 1 uM, replicate 2
[7] = 24 h, 10 µM, compound concentration 10 uM, replicate 1
[8] = 24 h, 10 µM, compound concentration 10 uM, replicate 2
[9] = 48 h, 1 µM, compound concentration 1 uM, replicate 1
[10] = 48 h, 1 µM, compound concentration 1 uM, replicate 2
[11] = 48 h, 10 µM, compound concentration 10 uM, replicate 1
[12] = 48 h, 10 µM, compound concentration 10 uM, replicate 2

Nc1c(C(=O)NCc2ccc(C(=O)NCCCC3CCCCC3)cc2)cnn1-c1ccccc1 [SR-318]
Population Apoptotic (%) [1]: 42% and 23% and 30% | Population Fragmented Nuclei (%) [1]: 5% and 10% and 6% | Population Healthy Nuclei (%) [1]: 85% and 78% and 81% | Population Hoechst High Intensity Objects (%) [1]: 3% | Population Membrane Permeable-Phenotype (%) [1]: 4% and 3% | Population Mitochondria Different-Phenotype (%) [1]: 9% and 6% | Population Mitotic Cells (%) [1]: 57% and 76% and 69% | Population Normal (%) [1]: 96% | Population Pyknosed Nuclei (%) [1]: 9% and 10% and 12% | Population Tubulin-Different-Phenotype (%) [1]: 52% and 44% | Total Cell Count [1]: 171 and 322 and 200 | Population Fragmented Nuclei (%) [2]: 9% and 3% | Population Healthy Nuclei (%) [2]: 83% and 75% and 91% | Population Membrane Permeable-Phenotype (%) [2]: 6% and 5% | Population Mitochondria Different-Phenotype (%) [2]: 8% | Population Mitotic Cells (%) [2]: 50% and 87% and 100% | Population Normal (%) [2]: 95% and 73% | Population Tubulin-Different-Phenotype (%) [2]: 19% and 25% and 11% | Total Cell Count [2]: 63 and 91 and 118 | Population Apoptotic (%) [3]: 61% and 58% and 42% | Population Fragmented Nuclei (%) [3]: 6% and 14% and 11% | Population Healthy Nuclei (%) [3]: 74% and 65% and 67% | Population Hoechst High Intensity Objects (%) [3]: 2% and 8% and 5% | Population Membrane Permeable-Phenotype (%) [3]: 8% and 5% and 2% | Population Mitochondria Different-Phenotype (%) [3]: 57% and 50% and 60% | Population Mitotic Cells (%) [3]: 38% and 41% and 57% | Population Normal (%) [3]: 97% and 91% and 94% | Population Pyknosed Nuclei (%) [3]: 18% and 20% and 21% | Population Tubulin-Different-Phenotype (%) [3]: 39% and 47% and 40% | Total Cell Count [3]: 186 and 329 and 402 | Population Apoptotic (%) [4]: 45% and 22% and 33% | Population Fragmented Nuclei (%) [4]: 17% and 15% and 12% | Population Healthy Nuclei (%) [4]: 69% and 58% and 72% | Population Hoechst High Intensity Objects (%) [4]: 7% and 1% and 10% | Population Membrane Permeable-Phenotype (%) [4]: 10% and 7% and 3% | Population Mitochondria Different-Phenotype (%) [4]: 55% and 51% | Population Mitotic Cells (%) [4]: 54% and 77% and 66% | Population Normal (%) [4]: 92% and 98% and 89% | Population Pyknosed Nuclei (%) [4]: 13% and 25% and 15% | Population Tubulin-Different-Phenotype (%) [4]: 50% and 56% and 67% | Total Cell Count [4]: 71 and 90 and 91 | Population Apoptotic (%) [5]: 35% and 34% and 21% | Population Fragmented Nuclei (%) [5]: 5% and 8% | Population Healthy Nuclei (%) [5]: 85% | Population Hoechst High Intensity Objects (%) [5]: 0% and 3% | Population Membrane Permeable-Phenotype (%) [5]: 1% and 4% and 2% | Population Mitochondria Different-Phenotype (%) [5]: 5% and 6% and 8% | Population Mitotic Cells (%) [5]: 64% and 65% and 78% | Population Normal (%) [5]: 99% and 96% | Population Pyknosed Nuclei (%) [5]: 9% and 10% | Population Tubulin-Different-Phenotype (%) [5]: 59% and 20% and 47% | Total Cell Count [5]: 185 and 423 and 237 | Population Apoptotic (%) [6]: 25% | Population Fragmented Nuclei (%) [6]: 6% and 3% and 4% | Population Healthy Nuclei (%) [6]: 80% and 84% and 75% | Population Membrane Permeable-Phenotype (%) [6]: 8% and 5% | Population Mitochondria Different-Phenotype (%) [6]: 13% and 12% and 7% | Population Mitotic Cells (%) [6]: 75% | Population Normal (%) [6]: 94% and 97% and 77% | Population Pyknosed Nuclei (%) [6]: 13% and 11% and 19% | Population Tubulin-Different-Phenotype (%) [6]: 22% and 14% and 23% | Total Cell Count [6]: 67 and 130 and 97 | Population Apoptotic (%) [7]: 55% and 58% and 61% | Population Fragmented Nuclei (%) [7]: 12% and 5% | Population Healthy Nuclei (%) [7]: 67% and 74% and 61% | Population Hoechst High Intensity Objects (%) [7]: 8% and 4% | Population Membrane Permeable-Phenotype (%) [7]: 4% and 2% and 0% | Population Mitochondria Different-Phenotype (%) [7]: 55% and 53% and 63% | Population Mitotic Cells (%) [7]: 44% and 41% and 38% | Population Normal (%) [7]: 91% and 95% | Population Pyknosed Nuclei (%) [7]: 19% | Population Tubulin-Different-Phenotype (%) [7]: 36% and 24% | Total Cell Count [7]: 409 and 192 and 426 | Population Apoptotic (%) [8]: 28% and 44% and 46% | Population Fragmented Nuclei (%) [8]: 13% and 17% and 14% | Population Healthy Nuclei (%) [8]: 65% and 62% and 66% | Population Hoechst High Intensity Objects (%) [8]: 1% and 7% | Population Membrane Permeable-Phenotype (%) [8]: 9% and 7% and 3% | Population Mitochondria Different-Phenotype (%) [8]: 58% and 57% and 66% | Population Mitotic Cells (%) [8]: 71% and 55% and 53% | Population Normal (%) [8]: 98% and 92% | Population Pyknosed Nuclei (%) [8]: 21% and 20% and 18% | Population Tubulin-Different-Phenotype (%) [8]: 41% and 30% and 61% | Total Cell Count [8]: 104 and 67 and 97 | Population Apoptotic (%) [9]: 44% and 47% and 55% | Population Fragmented Nuclei (%) [9]: 3% and 8% | Population Healthy Nuclei (%) [9]: 87% and 83% | Population Hoechst High Intensity Objects (%) [9]: 0% and 2% | Population Membrane Permeable-Phenotype (%) [9]: 2% and 1% | Population Mitochondria Different-Phenotype (%) [9]: 5% and 8% and 7% | Population Mitotic Cells (%) [9]: 55% and 52% and 44% | Population Normal (%) [9]: 99% and 97% | Population Pyknosed Nuclei (%) [9]: 8% and 9% and 7% | Population Tubulin-Different-Phenotype (%) [9]: 69% and 56% and 24% | Total Cell Count [9]: 247 and 369 and 658 | Population Apoptotic (%) [10]: 28% and 40% and 26% | Population Fragmented Nuclei (%) [10]: 7% and 5% and 2% | Population Healthy Nuclei (%) [10]: 86% and 84% | Population Membrane Permeable-Phenotype (%) [10]: 10% and 9% and 3% | Population Mitochondria Different-Phenotype (%) [10]: 14% and 9% | Population Mitotic Cells (%) [10]: 71% and 60% and 73% | Population Normal (%) [10]: 95% and 98% and 83% | Population Pyknosed Nuclei (%) [10]: 5% and 6% and 13% | Population Tubulin-Different-Phenotype (%) [10]: 28% and 20% and 25% | Total Cell Count [10]: 93 and 175 and 144 | Population Apoptotic (%) [11]: 70% and 73% and 60% | Population Fragmented Nuclei (%) [11]: 7% | Population Healthy Nuclei (%) [11]: 76% and 61% | Population Hoechst High Intensity Objects (%) [11]: 2% and 4% | Population Membrane Permeable-Phenotype (%) [11]: 2% and 0% | Population Mitochondria Different-Phenotype (%) [11]: 35% and 32% and 47% | Population Mitotic Cells (%) [11]: 29% and 26% and 40% | Population Normal (%) [11]: 97% and 95% | Population Pyknosed Nuclei (%) [11]: 16% and 23% and 22% | Population Tubulin-Different-Phenotype (%) [11]: 17% and 9% and 25% | Total Cell Count [11]: 234 and 596 and 634 | Population Apoptotic (%) [12]: 35% and 38% and 33% | Population Fragmented Nuclei (%) [12]: 15% and 14% and 12% | Population Healthy Nuclei (%) [12]: 68% and 60% | Population Hoechst High Intensity Objects (%) [12]: 7% and 3% | Population Membrane Permeable-Phenotype (%) [12]: 6% and 18% and 17% | Population Mitochondria Different-Phenotype (%) [12]: 52% and 40% and 44% | Population Mitotic Cells (%) [12]: 64% and 61% and 66% | Population Normal (%) [12]: 92% and 96% | Population Pyknosed Nuclei (%) [12]: 15% and 17% and 28% | Population Tubulin-Different-Phenotype (%) [12]: 32% and 26% and 31% | Total Cell Count [12]: 113 and 78 and 158
